Sampled rows, rich in hits. Any-hit rate of the full collection: about 2.2%.
Apaf-1 inh – human Apaf-1 inhibition | reconstituted apoptosome caspase-3 activity, DEVD-Rh110 fluorescence | AID 489030 | inhibition, % at 20 µM | hit rate 0.71% among 330,000 | O14727; active = inhibition of at least 40% at 20 µM
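System – cell-free apoptosome with Apaf-1, procaspase-3 and caspase-9 · Buffer or medium – pH 7.5 Hepes buffer with CHAPS, BSA, DTT · Also added – cytochrome c with DEVD-Rh110 · Times – 30 min compound preincubation, 50 min activation, room temperature · Technique – Rh110 fluorescence intensity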
UBC9 SUMO inh – blocks human SUMOylation mediated by UBC9; hit rate 0.36% among 290,000; inhibition, % at 35 µM; HTRF SUMOylation assay, SAE1/SAE2 + UBC9, in vitro; AID 2006; P63279; in the data active = inhibition above about 50%, passing the limit was not always enough
Rin1 Abl inh – inhibitors of human Rin1-Abl protein interaction; P00519+Q13671; TR-FRET Rin1/Abl binding, biochemical; inhibition, % at 7.35 µM; hit rate 0.4% among 360,000; in the data active = inhibition above about 5%, passing the limit was not always enough
UBC13 polyUb – human UBC13 polyubiquitination inhibition; P61088; UBC13 polyubiquitin chain formation, TR-FRET; inhibition, % at 20 µM; hit rate 0.47% among 330,000; AID 485273; in the data active = inhibition above about 45%, passing the limit was not always enough
GSTO1 inh – GSTO1 inhibition, counter-screen for RBBP9 inhibitors; P78417; hit rate 1.1% among 300,000; inhibition, % at 5.96 µM; recombinant GSTO1, activity-based probe fluorescence polarization; AID 1974;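 active = inhibition above the campaign mean inhibition plus 3 SD, cut at about 35% in these data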
PAD4 inh – PAD4 (human) enzyme inhibition; Q9UM07; recombinant PAD4, RCA probe fluorescence polarization; inhibition, % at 6.36 µM; hit rate 0.41% among 330,000; AID 485272;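 active = percent inhibition above a cutoff equal to the mean of all tested compounds plus 3 SD, cut at about 15% in these data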
Rin1-Abl confirm – confirmation of inhibitors of human Rin1-Abl interaction; shares compounds with Rin1 Abl inh; inhibition, % at 7.35 µM; AID 602124; hit rate 49% among 1,300; TR-FRET Rin1-Abl binding, purified proteins; in the data active = inhibition above about 6.5%
GFP quench-1 – GFP fluorescence interference artifact; hit rate 8.5% among 1,300; inhibition, % at 6.75 µM; inhibitors/quenchers counterscreen; shares compounds with Rin1 Abl inh; AID 602125; in the data active = inhibition above about 6.5%;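 also: ABL1-eGFP fusion protein alone without its partner RIN1-SBP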
GFP quench DR – quenches GFP in dose response, Rin1-Abl counter-screen. 230 tested, under 10 active. AID 602182. GFP fluorescence interference/quenching counterscreen. shares compounds with Rin1 Abl inh. IC50, µM;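 also: ABL1-eGFP fusion protein alone without its RIN1 binding partner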
GFP quench-2 – GFP quenching artifact for Rin1-Abl inhibitor hits; shares compounds with Rin1 Abl inh; GFP fluorescence quenching counterscreen, biochemical; IC50, µM; 25 tested, under 10 active; AID 602397
A number is an active result; 0 = inactive; - = not tested or not shown. Unless noted, no rule for the calls is given here.

SMILES	Apaf-1 inh	UBC9 SUMO inh	Rin1 Abl inh	UBC13 polyUb	GSTO1 inh	PAD4 inh	Rin1-Abl confirm	GFP quench-1	others
CN(C(=O)COC(=O)c1c2c(nc3ccccc13)CCCC2)c1c(N)n(Cc2ccccc2)c(=O)[nH]c1=O	0	-	0	0	0	0	-	-
CCOc1ccc(OCCC(=O)OCC(=O)N(CC)c2c(N)n(Cc3ccccc3)c(=O)[nH]c2=O)cc1	-	-	0	-	-	-	-	-
COC1=C(Nc2ccc(O)cc2)C(=O)c2ccccc2C1=O	0	0	0	0	0	0	-	-
CN(CCc1ccccc1)C(=O)c1ccc(NC(=O)Cc2cccc(NC(=O)C3CCN(C(=O)c4ccccc4)CC3)c2)cc1	-	-	9.1	-	-	-	9.1	0
Cc1nn2c(-c3ccco3)nnc2c2ccccc12	0	0	10	0	0	0	14	0
COCCCNc1c2c(nc3ccccc13)CCC2	-	-	0	-	-	-	-	-
Cc1ccc(S(=O)(=O)N2C[C@H]3[C@H]4C(=O)N(c5ccccc5)C(=O)[C@H]4CC(=O)[C@H]3[C@@H]2c2cccc3ccccc23)cc1	-	-	48.0	-	-	-	0	0
Cc1ccc(NC(=O)CSc2nnnn2C)cc1S(=O)(=O)N1CCCCC1	-	-	0	-	-	-	-	-
CSc1ccccc1OCc1cc(C(=O)N2CCNC(=O)C2)no1	0	0	48.0	0	0	0	40.3	0	GFP quench DR=0;GFP quench-2=0
COC(=O)c1ccc(CSc2nnc(CNC(=O)c3ccc(OC)cc3)o2)o1	0	0	0	0	0	0	-	-
O=C(Nc1cccc(Oc2c(F)c(F)c(F)c(F)c2F)c1)N1C[C@@H]2C[C@@H](C1)c1cccc(=O)n1C2	0	0	0	0	0	0	-	-
CN(/N=C/c1ccc(O)cc1O)c1ncc(C(F)(F)F)cc1Cl	0	0	8.6	0	0	0	0	0
CC(=O)/C(N=Nc1c(C)n(C)n(-c2ccccc2)c1=O)=C(\C)O	0	0	0	0	0	0	-	-
Cc1c(N=NC2=C(O)CC(C)(C)CC2=O)c(=O)n(-c2ccccc2)n1C	0	0	10.2	0	0	0	0	0
O=C1N(Cc2cccnc2)C[C@@H]2C[C@@H](c3ccc4nsnc4c3)N3CCC[C@@]123	0	0	16	0	0	0	16	0
Cc1ccc(S(=O)(=O)N2CCCCC2)cc1NC(=O)c1cc(F)c(F)c(F)c1F	0	-	0	0	-	0	-	-
CC(C)Cn1cnc2c(c1=N)C(c1ccccc1)C1=C(CC(C)(C)CC1=O)O2 (configuration not stated)	0	0	7.0	0	0	0	0	0
CCOC(=O)C1CN(C(=O)OCC)CC1=NNC(N)=O (configuration not stated)	-	-	0	-	-	-	-	-
O=C(CN1C(=O)CCSc2ccc(S(=O)(=O)N3CCOCC3)cc21)Nc1cccc(F)c1	0	0	16	0	0	0	15	0
CC1=NN(c2ccccc2)C(=O)/C1=C/C=C/c1ccccc1	0	0	0	0	0	0	-	-
CN(Cc1ccccc1)C(=O)c1nc2ccccn2c1CN1CCc2sccc2C1	0	0	9.8	0	0	0	0	0
Cc1ccccc1CNC(=O)C(=O)NCCC1CCCCN1S(=O)(=O)c1cccs1 (configuration not stated)	0	-	0	0	0	0	-	-
COc1ccc(NC(=O)C2CCCN(c3ncnc4onc(-c5ccc(F)cc5)c34)C2)cc1 (configuration not stated)	0	0	9.2	0	0	0	0	0
Cc1ccc(NC(=O)c2ccc(NCCc3ccccc3)c([N+](=O)[O-])c2)cc1F	0	0	0	0	0	0	-	-
COc1ccc(-c2ccc(-c3nc4c(c(=O)[nH]c(=O)n4Cc4ccccc4)n3C)o2)c([N+](=O)[O-])c1	0	0	0	0	0	0	-	-
SMILES	Apaf-1 inh	UBC9 SUMO inh	Rin1 Abl inh	UBC13 polyUb	GSTO1 inh	PAD4 inh	Rin1-Abl confirm	GFP quench-1	others
CSc1ccc(Cn2c(C)c(C(=O)NCc3cccc(C(F)(F)F)c3)sc2=O)cc1	-	-	0	-	-	-	-	-
COc1ccc(Cl)cc1C(=O)NCCN(C)C	0	0	0	0	0	0	-	-
CC(C)Nc1ncnc2c1ncn2[C@H]1CN(Cc2cccnc2)C[C@@H](CO)O1	-	-	0	-	-	-	-	-
CCOc1ccc(NC(=O)C2C(c3ccccc3)C2(Cl)Cl)cc1 (configuration not stated)	0	0	0	0	0	0	-	-
Cc1ccc(S(=O)(=O)N2C[C@@H]3[C@H]4CC[C@H](C4)[C@@H]3[C@@H](C)[C@@H]2c2cn(Cc3ccccc3)c3ccc(F)cc23)cc1	0	-	0	-	-	0	-	-
O=c1nccc(Nc2ccccc2)[nH]1	0	0	0	0	0	0	-	-
C=CCOc1ccc(/C=N/NC(=O)C(=O)Nc2ccccn2)cc1OC	0	0	6.5	0	0	0	13.9	0
CC(=O)c1ccc(OCc2cc(C(=O)N3CCC[C@H]3CO)no2)cc1	0	0	11.5	0	0	0	10.0	0
O=C(Cc1ccc(NC(=O)C2CCN(C(=O)C3CCCCC3)CC2)cc1)Nc1ccc(C(=O)N2CCOCC2)cc1	-	-	39	-	-	-	44	0	GFP quench DR=0;GFP quench-2=0
COc1ccc(Cn2c(=O)[nH]c3cc(C(=O)NC4CCN(Cc5ccccc5)CC4)ccc32)cc1	0	0	11.9	0	0	0	16.1	0
Cc1cccc(NC(=O)C2CCCN(S(=O)(=O)c3ccc4c(c3)oc(=O)n4C)C2)c1 (configuration not stated)	0	0	0	0	0	0	-	-
CCN1C(=O)[C@H]2[C@@H](c3ccccc3)N[C@]3(CCCN(Cc4ccccc4)C3=O)[C@H]2C1=O	-	-	0	-	-	-	-	-
Oc1ccc(/C=N/N2CCOCC2)c(O)c1O	0	0	30.4	0	37.8	0	33.0	0	GFP quench DR=0
Oc1ccc(N=Nc2ccc3c(c2)OCCO3)c2cccnc12	0	0	11	0	0	0	8.4	8.1
N#CC12CCCCC1CC1CCCCC1(C#N)N2Cc1cccnc1 (configuration not stated)	0	0	52.8	0	0	0	92.0	0	GFP quench DR=0
O=C(c1cc(COc2cccc3cccnc23)on1)N1CCC[C@H]1CO	-	-	54.2	-	-	-	50.1	0	GFP quench DR=0;GFP quench-2=0
Cc1cc(C)c(C#N)c(N2CCCC2)n1	0	0	0	0	0	0	-	-
Cc1ccc(NC(=O)CN2C(=O)N/C(=C/c3cccn3-c3ccc(C(=O)O)cc3)C2=O)cc1	-	-	9.7	-	37.2	0	9.0	9.9
O=C1N(Cc2cccnc2)C[C@@H]2C[C@@H](c3ccc4nonc4c3)N3CCC[C@@]123	0	0	0	0	0	0	-	-

Bioassay records as filed in PubChem BioAssay.
